Experimental data: article PMC13334471 (Journal of molecular and cellular cardiology, 2026)

Assays:
[1] = biological target: tropomyosin (rabbit cardiac α-tropomyosin) (Oryctolagus cuniculus, UniProt P58772); experiment: LSPR binding of cTnT-C14 peptides to immobilized tropomyosin; settings: peptide 2 μM, mutants vs WT
How it was run: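 Rabbit cardiac α-Tm immobilized on a carboxyl-gold LSPR chip from 50 μg/mL in 10 mM Na acetate pH 4.0. Blocked with 1 M ethanolamine, then 1 mM 6-mercapto-1-hexanol in 30% EtOH. Peptides flowed at 20 μL/min for 4 min in 0.1 M KCl, 3 mM MgCl2, 10 mM imidazole-HCl pH 7.0; buffer dissociation to baseline or plateau. Plateau Δpm taken; 1:1 fit; KD = koff/kon.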

F-actin = F-actin (Oryctolagus cuniculus, UniProt P68135); experiment: LSPR direct binding of cTnT-C14 peptides to immobilized F-actin; parameters: species or system rabbit; settings: mutants vs WT
How it was run: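 Rabbit back-muscle F-actin immobilized on a carboxyl-gold LSPR chip with no Tm, run as for the Tm binding assay. Chip blocked with ethanolamine and 6-mercapto-1-hexanol. Peptides flowed at 20 μL/min in 0.1 M KCl, 3 mM MgCl2, 10 mM imidazole-HCl pH 7.0, then buffer dissociation. Plateau Δpm taken; rate constants from 1:1 fit; KD = koff/kon.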

In the case of INVLRNRINDNQKV [E16], the “Tm binding / binding signal (in words)” value [1] is reported as “non-Tm-binding” and the “F-actin binding / binding signal (in words)” value (F-actin) is reported as “non-actin-binding”.
